Source: PubChem
Compounds with a hit are over-represented: about 2.9% of the library has one in this group of screens.
ATG4B inh – ATG4B (human) cysteine protease inhibition | Q9Y4P1 | ATG4B cleavage of LC3-PLA2, NBD-HPC fluorescence, 1 h | inhibition, % at 8.33 µM | 0.51% of 340,000 active | AID 504462; in the data active means inhibition above about 40%
SIAE primary – inhibitors of human sialic acid acetylesterase SIAE; SIAE FP-Rh probe binding, fluorescence polarization; 0.69% of 370,000 active; inhibition, % at 9.66 µM;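 active means inhibition above a cutoff: mean of compounds within the control limits plus 3 SD of those, cut at about 17% in these data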
TCR CD3 inh – blocks the human TCR-CD3 interaction; TAMRA-labeled TCR probe fluorescence, biochemical; inhibition, % at 9.4 µM; 0.37% of 360,000 active; AID 651800;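 further: recombinant mutant TCR 2C K166C tagged with TAMRA read by polarization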
PRMT1 inh – blocks human protein arginine methyltransferase 1; Q99873; recombinant PRMT1, activity-based probe fluorescence polarization; inhibition, % at 2.79 µM; 1.3% of 370,000 active;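 active means inhibition above about 21% made by adding two undisclosed values, limit read from the data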
Target sequence (Q99873 whole entry, looked up): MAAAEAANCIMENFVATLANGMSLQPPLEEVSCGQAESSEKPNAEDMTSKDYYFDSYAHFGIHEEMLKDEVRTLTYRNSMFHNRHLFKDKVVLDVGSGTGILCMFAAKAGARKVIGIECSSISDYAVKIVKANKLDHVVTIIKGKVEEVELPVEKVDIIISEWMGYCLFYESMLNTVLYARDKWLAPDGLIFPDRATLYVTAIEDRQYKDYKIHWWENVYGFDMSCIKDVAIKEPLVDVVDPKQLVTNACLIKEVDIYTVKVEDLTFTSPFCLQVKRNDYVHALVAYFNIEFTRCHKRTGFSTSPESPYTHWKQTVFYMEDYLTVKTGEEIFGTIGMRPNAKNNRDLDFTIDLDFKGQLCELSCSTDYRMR
HTRA1 inhibitor – HTRA1 (human) protease inhibition; inhibition, % at 5.96 µM; recombinant HTRA1, FP-rhodamine activity-based probe, fluorescence polarization; 0.5% of 340,000 active; Q92743; AID 504803; in the data active means inhibition above about 36%
mABHD4 FP – ABHD4 (mouse) inhibition, primary FP screen | purified mABHD4, FP-Rh probe fluorescence polarization | AID 720543 | 0.54% of 370,000 active | inhibition, % at 8.92 µM;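 active means inhibition exceeding the mean over every tested compound plus 3 SD, cut at about 30% in these data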
Target sequence (Q8VD66 whole entry, looked up): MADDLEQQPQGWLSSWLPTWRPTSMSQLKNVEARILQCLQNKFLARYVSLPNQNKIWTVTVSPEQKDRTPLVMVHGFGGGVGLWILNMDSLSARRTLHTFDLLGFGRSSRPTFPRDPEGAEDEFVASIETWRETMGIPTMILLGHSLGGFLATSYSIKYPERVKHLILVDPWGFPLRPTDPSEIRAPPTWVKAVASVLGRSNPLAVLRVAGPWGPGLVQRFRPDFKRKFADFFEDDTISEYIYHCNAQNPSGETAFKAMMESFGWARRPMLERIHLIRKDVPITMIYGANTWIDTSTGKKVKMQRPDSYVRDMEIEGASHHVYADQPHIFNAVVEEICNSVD
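Assay system: mouse ABHD4 enzyme, wild type / Also added: fluorescent activity-based probe FP-Rh / Doses: single nominal dose of 8.92 µM, 0.89% DMSO final / Timing: 45 min compound pre-incubation plus 60 min probe step, 25 °C / Signal: FP readout, ex 525 nm / em 598 nm / Control set: S159A mutant/DMSO as 100%, compound-well median as 0%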
HTRA1 conf – HTRA1 (human) inhibition, confirmation; shares compounds with HTRA1 inhibitor; inhibition, % at 5.96 µM; 66% of 1,600 active; recombinant HTRA1, FP-rhodamine activity-based probe, fluorescence polarization;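 active means mean inhibition over three repeats above a set limit taken from the earlier primary screen, cut at about 37% in these data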;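 further: inhibitors block probe binding so polarization drops and inhibition rises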
BSA TAMRA ctr – BSA probe counter-screen for TCR-CD3 inhibitors | shares compounds with TCR CD3 inh | TAMRA-labeled BSA probe fluorescence counterscreen | inhibition, % at 9.4 µM | 10% of 1,200 active | AID 652035; in the data active means inhibition above about 23%
TCR-CD3 conf – TCR-CD3 interaction inhibition, confirmation; shares compounds with TCR CD3 inh; TAMRA-labeled TCR probe fluorescence binding assay; inhibition, % at 9.4 µM; 48% of 1,200 active
PRMT1 confirm – confirmation of human PRMT1 inhibitors. inhibition, % at 2.79 µM. shares compounds with PRMT1 inh. recombinant His-PRMT1, activity-based probe fluorescence polarization. 42% of 3,300 active. AID 687036;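 active means mean inhibition across replicates above the hit cutoff derived for the earlier primary screen, cut at about 22% in these data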
mABHD4 conf – confirmation of mouse ABHD4 inhibitors; shares compounds with mABHD4 FP; purified mABHD4, FP-Rh probe fluorescence polarization; inhibition, % at 8.92 µM; 55% of 1,800 active; AID 720658;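 active means mean inhibition across replicates above the hit cutoff set in the primary screen, cut at about 30% in these data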
SIAE inh conf – human SIAE inhibition, confirmation; shares compounds with SIAE primary; SIAE FP-Rh activity-based probe, fluorescence polarization; inhibition, % at 9.66 µM; 13% of 2,300 active;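 active means mean inhibition of the replicates above the hit cutoff set in the primary screen, cut at about 17% in these data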;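 further: inhibitors lower polarization as more probe stays unbound to SIAE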
Each line names hits and unclear results; the compound was inactive in the other large screens (follow-up assays come after a bar, where shown). Unless noted, no stated cut-off is given here; in the data, active means inhibition above about 19%; inactive means the rest.

Oc1ccc(/C=N/N=C(c2ccccc2)c2ccccc2)c(O)c1O	SIAE primary 20, TCR CD3 inh 35, HTRA1 inhibitor 66, mABHD4 FP 42 | HTRA1 conf 67 | BSA TAMRA ctr inactive | TCR-CD3 conf 28 | mABHD4 conf 34 | SIAE inh conf inactive
CCOC(=O)C(C(=O)OCC)c1cc(Br)c2noc3c2c1C(=O)c1ccccc1-3	SIAE primary 22, PRMT1 inh 32, HTRA1 inhibitor 48 | HTRA1 conf inactive | PRMT1 confirm 53 | SIAE inh conf inactive
CCC(C)[C@H](NC(=O)[C@H](Cc1ccccc1)NC(=O)OC(C)(C)C)C(=O)NCc1ccccc1Br (some centres undefined)	none (no result: ATG4B inh, TCR CD3 inh, HTRA1 inhibitor)
O=C(CNC(=O)c1ccccc1)OCN1C(=O)c2ccccc2C1=O	none
CC(=O)NC(c1cccs1)c1cc([N+](=O)[O-])c2cccnc2c1O (centres undefined)	none
Cc1ccc(S(=O)(=O)NNC(=O)C(=O)NNS(=O)(=O)c2ccc(C)cc2)cc1	none
Oc1cccc(C=Nc2cccc3ccccc23)c1O	SIAE primary 20, PRMT1 inh 38, HTRA1 inhibitor 71, mABHD4 FP 53 | HTRA1 conf 53 | SIAE inh conf inactive
NNC(=O)c1oc2nc(-c3cccs3)cc(-c3ccco3)c2c1N	SIAE primary 55, HTRA1 inhibitor 57 (no result: ATG4B inh) | HTRA1 conf 48 | SIAE inh conf 75
Cc1nn(C)cc1NC(=O)C[C@H]1CC[C@H]2[C@@H](COc3ccc(NC(=O)Nc4ccccc4)cc3C(=O)N2C)O1	none (no result: ATG4B inh, TCR CD3 inh, HTRA1 inhibitor)
CCN(CC)c1ccc(C=Nn2c(C)nnc2C)cc1	none (no result: ATG4B inh, TCR CD3 inh, HTRA1 inhibitor)
CCOC(=O)C1=C(C)N=C2c3ccccc3C(=O)C2C1c1ccc(Cl)cc1 (centres undefined)	SIAE primary 19, HTRA1 inhibitor 38, mABHD4 FP 35 | HTRA1 conf inactive | mABHD4 conf 66 | SIAE inh conf inactive
CCCN(CC1CC1)C(=O)CSc1nnc(-c2ccncc2)n1-c1ccc(OC)cc1	none (no result: ATG4B inh, TCR CD3 inh, HTRA1 inhibitor)
O=C1C(Cl)=C(Nc2ccc3cn[nH]c3c2)C(=O)c2ccccc21	SIAE primary 18, PRMT1 inh 43, HTRA1 inhibitor 47, mABHD4 FP 46 | HTRA1 conf 75 | mABHD4 conf 54 | SIAE inh conf inactive
CN(/N=C\c1ccc(O)c(O)c1)c1nc(-c2ccccc2)cc(-c2ccccc2)n1	SIAE primary 35, HTRA1 inhibitor 39, mABHD4 FP 34 | HTRA1 conf 66 | mABHD4 conf 123 | SIAE inh conf inactive
CCn1c(CSc2nnc(-c3ccncc3)n2C)nc2cc(C(=O)O)ccc21	SIAE primary 28, TCR CD3 inh 89, HTRA1 inhibitor 66 | HTRA1 conf 56 | BSA TAMRA ctr 155 | TCR-CD3 conf 109 | SIAE inh conf 39
Nc1ccc(Nc2nc3ccccc3[nH]2)cc1	SIAE primary 57, HTRA1 inhibitor 58, mABHD4 FP 31 | HTRA1 conf 66 | mABHD4 conf 59 | SIAE inh conf 58
CCc1ccc2[nH]c3nc(N/N=C/c4ccc(O)cc4O)nnc3c2c1	SIAE primary 30, HTRA1 inhibitor 61 | HTRA1 conf 63 | SIAE inh conf 29
CC(=O)C(=Nc1ccccc1Cl)NNc1ccc(Cl)cc1	SIAE primary 18, PRMT1 inh 71, HTRA1 inhibitor 47, mABHD4 FP 43 | HTRA1 conf inactive | mABHD4 conf inactive | SIAE inh conf inactive
Oc1ccc(NCc2cccc(OCc3ccccc3)c2)cc1	SIAE primary 44, TCR CD3 inh 26, HTRA1 inhibitor 51, mABHD4 FP 50 | HTRA1 conf inactive | BSA TAMRA ctr inactive | TCR-CD3 conf inactive | mABHD4 conf inactive | SIAE inh conf inactive
N#CCC[C@H]1CC[C@]2(CCCN(Cc3cccc4ccccc34)C2)O1	none (no result: ATG4B inh, TCR CD3 inh, HTRA1 inhibitor)
O=c1c2ccccc2c(-c2cccc(C(F)(F)F)c2)nn1-c1ccccc1	none
O=C(CCc1ccccc1)c1ccc2c(c1)OCCCO2	none
CC(C)[C@H](NC(=O)[C@@H](N)Cc1ccccc1)C(=O)N1CCC2CCN(Cc3ccccc3)CC21 (some centres undefined)	none (no result: ATG4B inh, HTRA1 inhibitor)
CCOc1ccc(OCCC(=O)OC(C)C(=O)Nc2ccc(C(C)=O)cc2)cc1 (centres undefined)	none
Oc1ccc(NCc2cccc(OCc3ccc(F)cc3)c2)cc1	SIAE primary 40, TCR CD3 inh 25, HTRA1 inhibitor 58, mABHD4 FP 49 | HTRA1 conf inactive | BSA TAMRA ctr inactive | TCR-CD3 conf inactive | mABHD4 conf inactive | SIAE inh conf inactive
Cc1ccc(OCc2nc(C#N)c(NCc3ccc4c(c3)OCO4)o2)cc1	none
Cc1cc(N)ccc1-n1c(C)ccc1C	SIAE primary 54, TCR CD3 inh 152, HTRA1 inhibitor 102, mABHD4 FP 147 | HTRA1 conf inactive | BSA TAMRA ctr inactive | TCR-CD3 conf inactive | SIAE inh conf inactive
C[C@H]1[C@H](c2ccccc2)Oc2cccc(NCCc3ccccc3)c2S(=O)(=O)N1Cc1ccc(F)cc1	none (no result: ATG4B inh, HTRA1 inhibitor)
COC(=O)C1CN(Cc2ccc(F)cc2)CCS(=O)(=O)N1Cc1cn(CCOC(C)=O)nn1 (centres undefined)	none (no result: ATG4B inh, TCR CD3 inh, HTRA1 inhibitor)
O=[N+]([O-])c1ccc(N/N=C/c2ccc[nH]2)cc1	SIAE primary 18, HTRA1 inhibitor 45 | HTRA1 conf 57 | SIAE inh conf inactive
CN1C(=O)NC(c2ccccc2[N+](=O)[O-])C2=C1CCCC2=O (centres undefined)	SIAE primary 54, TCR CD3 inh 85, PRMT1 inh 36, HTRA1 inhibitor 77, mABHD4 FP 89 | HTRA1 conf 44 | BSA TAMRA ctr 62 | TCR-CD3 conf 44 | mABHD4 conf 56 | SIAE inh conf 80
CC1CCCCC1C(=O)N1CCC(Oc2cccnc2)CC1 (centres undefined)	none (no result: ATG4B inh, TCR CD3 inh, HTRA1 inhibitor)
O=C(/C(=N/N=C/c1ccc(O)c(O)c1O)c1ccccc1)c1ccccc1	SIAE primary 33, PRMT1 inh 27, HTRA1 inhibitor 79, mABHD4 FP 53 | HTRA1 conf 74 | mABHD4 conf 47 | SIAE inh conf inactive
